Laboratory results as given in ChEMBL document CHEMBL1143725, “Alvaradoins E-N, antitumor and cytotoxic anthracenone C-glycosides from the leaves of Alvaradoa haitiensis” (J Nat Prod, 2007).
Active and inactive are the calls of the source. No cut-off for these calls is given here.

Legend:
KB = experiment: Cytotoxicity against human KB cells; assay type: functional, cell-based
Method in brief: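 Human oral epidermoid carcinoma (KB) cells were tested following previously established protocols. EC50 values were reported in μM as mean ± SEM from three separate experiments.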

P388 [1] = experiment: Antitumor activity in P388 cells xenografted mouse at 0.2 mg/kg body weight, ip for 5 days/week relative to control; assay type: functional; details: route intraperitoneal
Method in brief: (§1)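 Mice carried murine P388 lymphocytic leukemia cells implanted intraperitoneally. Treatment was given i.p. daily, 5 days per week. Activity was expressed as % T/C, treated versus control.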

P388 [2] = experiment: Antitumor activity in iv dosed mouse implanted with P388 xenografts; assay type: functional, organism-based
Method in brief: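 This was a P388 murine lymphocytic leukemia model in which both the leukemia cells and the treatment were delivered intravenously.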

P388 [3] = experiment: Antitumor activity in P388 cells xenografted mouse at 0.4 mg/kg body weight, ip for 5 days/week relative to control; assay type: functional; details: route intraperitoneal; method in brief: as §1

Compound	EC50 (KB)	further results
CC(=O)O[C@@H]1O[C@@H]([C@H]2c3cccc(O)c3C(=O)c3c(O)cc(C)cc32)[C@H](O)[C@@H](O)[C@H]1O [ALVARADOIN E]	50 nM	Activity (P388 [1]): 125%; Activity (P388 [2]): inactive
CC(=O)O[C@H]1O[C@H]([C@@H]2c3cccc(O)c3C(=O)c3c(O)cc(C)cc32)[C@H](O)[C@@H](O)[C@H]1O [ALVARADOIN F]	65 nM	Activity (P388 [3]): 115%; Activity (P388 [2]): inactive
CC(=O)O[C@H]1O[C@H]([C@@H]2c3cccc(O)c3C(=O)c3c(O)cc(C)cc32)[C@H](O)[C@@H](OC(=O)C=C(C)C)[C@H]1O [ALVARADOIN G]	650 nM	
CC(=O)O[C@@H]1O[C@@H]([C@H]2c3cccc(O)c3C(=O)c3c(O)cc(C)cc32)[C@H](O)[C@@H](OC(=O)C=C(C)C)[C@H]1O [ALVARADOIN H]	1070 nM	
CC(=O)O[C@H]1O[C@H]([C@@]2(O)c3cccc(O)c3C(=O)c3c(O)cc(C)cc32)[C@H](O)[C@@H](OC(=O)C=C(C)C)[C@H]1O [ALVARADOIN I]	12500 nM	
CC(=O)O[C@H]1O[C@H]([C@]2(O)c3cccc(O)c3C(=O)c3c(O)cc(C)cc32)[C@H](O)[C@@H](OC(=O)C=C(C)C)[C@H]1O [ALVARADOIN J]	15900 nM	
CC(C)=CC(=O)O[C@@H]1[C@H](O)[C@@H](O)[C@@H]([C@@H]2c3cccc(O)c3C(=O)c3c(O)cc(C)cc32)O[C@@H]1O [ALVARADOIN K]	270 nM	
CC(C)=CC(=O)O[C@@H]1[C@H](O)[C@@H](O)[C@@H]([C@H]2c3cccc(O)c3C(=O)c3c(O)cc(C)cc32)O[C@@H]1O [ALVARADOIN L]	590 nM	
CC(C)=CC(=O)O[C@@H]1[C@@H](O)[C@@H]([C@H]2c3cccc(O)c3C(=O)c3c(O)cc(C)cc32)O[C@H](O)[C@@H]1O [ALVARADOIN M]	380 nM	
CC(=O)O[C@H]1O[C@H]([C@]2(O)c3cccc(O)c3C(=O)c3c(O)cc(C)cc32)[C@H](O)[C@@H](O)[C@H]1O [ALVARADOIN N]	2940 nM	
CC[C@@]1(O)C(=O)OCc2c1cc1n(c2=O)Cc2cc3ccccc3nc2-1 [CAMPTOTHECIN]	3.6 nM	
Cc1cc(O)c2c(c1)C(=O)c1cccc(O)c1C2=O [CHRYSOPHANOL]	> 20000 nM	
